Data from ChEMBL document CHEMBL3867454, “Corallocins A-C, Nerve Growth and Brain-Derived Neurotrophic Factor Inducing Metabolites from the Mushroom Hericium coralloides” (J Nat Prod, 2016).
Converted amounts (≈) assume the structure as drawn. The source made the active and inactive calls. The calls are words filed in the database; no cut-off is given here.

Key:
[1] = Upregulation of NGF expression in human 1321N1 cells at 68.9 uM measured after 6 hrs by semiquantitative RT-PCR analysis relative to DMSO-control; format: functional, cell-based
Summary of the method: (§1)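 1321N1 astrocytes were grown to confluence on 3.5 cm plates and switched to serum-free DMEM 24 h before compound addition. Primers were specific for GAPDH, NGF (189 bp) and BDNF (101 bp). PCR programs: GAPDH 20 cycles at 60 °C annealing; NGF 30 cycles at 61 °C; BDNF 30 cycles at 58 °C. Products were run on 1% or 2% agarose, with GAPDH as loading control and identity confirmed by sequencing. n = 3 independent experiments.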

[2] = Cytotoxicity against mouse L929 cells measured after 5 days by MTT assay; format: functional, cell-based; details: L929, 120 h
Summary of the method: (§2)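 Compounds added from 30 μg/mL methanol stocks by serial dilution in 96-well plates. L929 was cultured in DMEM, MCF-7 and KB-3-1 in RPMI-1640, all with 10% FCS, 5% CO2, 37 °C, 5 days. Methanol was the negative control and epothilone A the positive control. IC50 values were derived from the dilution series.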

[3] = Cytotoxicity against HUVEC measured after 5 days by MTT assay; format: functional, cell-based; details: Homo sapiens, 120 h
[4] = Cytotoxicity against human MCF7 cells measured after 5 days by MTT assay; format: functional, cell-based; details: MCF7, 120 h; summary of the method: as §2
[5] = Cytotoxicity against human KB-3-1cells measured after 5 days by MTT assay; format: functional, cell-based; details: KB 3-1, 120 h; summary of the method: as §2
[6] = Antifungal activity against Mucor plumbeus MUCL 49355 measured after 20 to 24 hrs by serial dilution assay; format: functional
[7] = Increase in BDNF expression in human 1321N1 cells at 68.9 uM measured after 6 hrs by semiquantitative RT-PCR analysis relative to DMSO-control; format: functional; summary of the method: as §1
1321N1 (Homo sapiens) = test: Cytotoxicity against human 1321N1 cells assessed as induction of cell death measured after 24 hrs; details: pooled result: one value given for 2 cell lines, strains, targets or settings
1321-N1 [8] = test: Induction of NGF secretion in human 1321N1 cells at 57.8 uM after 48 hrs; format: functional, cell-based
1321-N1 [9] = test: Induction of NGF secretion in human 1321N1 cells at 19.6 uM after 48 hrs; format: functional, cell-based
PC-12 [10] = test: Intrinsic neurotrophic activity in rat PC12 cells in conditioned 1321N1 culture medium assessed as neurite outgrowth at 19.6 uM measured after 48 hrs by light microscopy method; format: functional, cell-based
[11] = Upregulation of NGF expression in human 1321N1 cells at 19.6 uM measured after 6 hrs by semiquantitative RT-PCR analysis relative to DMSO-control; format: functional, cell-based; summary of the method: as §1
[12] = Increase in BDNF expression in human 1321N1 cells at 19.6 uM measured after 6 hrs by semiquantitative RT-PCR analysis relative to DMSO-control; format: functional; summary of the method: as §1
[13] = Upregulation of NGF expression in human 1321N1 cells at 57.8 uM measured after 6 hrs by semiquantitative RT-PCR analysis relative to DMSO-control; format: functional, cell-based; summary of the method: as §1
PC-12 [14] = test: Intrinsic neurotrophic activity in rat PC12 cells in conditioned 1321N1 culture medium assessed as neurite outgrowth at 57.8 uM measured after 48 hrs by light microscopy method; format: functional, cell-based

Q: For `COc1cc2c(c(O)c1C/C=C(\C)CCC=C(C)C)CN(CCc1ccc(O)cc1)C2=O`, which fold change (FC) [1] is on record?
A: 2

Q: And the IC50 [2]?
A: 14.7 µM

Q: What about the IC50 [3] of the same compound?
A: 2.1 µM

Q: And the IC50 [4]?
A: 9.2 µM

Q: And the IC50 [5]?
A: 11.5 µM

Q: What about the MIC [6] of the same compound?
A: 57.4 µM (≈ 25 µg/mL)

Q: What about the “fold change (FC)” value [7] of the same compound?
A: 1.5

Q: And the MNTC at 24 h (1321N1 (Homo sapiens))?
A: 68.9 µM

Q: What does the source list for `COc1cc2c(c(O)c1C/C=C(\C)CCC=C(C)C)CN(CCc1c[nH]c3ccccc13)C2=O`?
A: Activity (1321-N1 [8]): Active; Activity (1321-N1 [9]): Active; Activity (PC-12 [10]): Active; fold change (FC) [11]: 5; fold change (FC) [12]: 1.9; MNTC at 24 h (1321N1 (Homo sapiens)): 19.6 µM

Q: Which fold change (FC) [13] does the source give for `COc1cc2c(c(O)c1C/C=C(\C)CC/C=C(\C)C(=O)O)COC2=O` here?
A: 3

Q: And the Activity (1321-N1 [8])?
A: Active

Q: What about the Activity (1321-N1 [9]) of the same compound?
A: Active

Q: And the Activity (PC-12 [14])?
A: Active

Q: What about the MNTC at 24 h (1321N1 (Homo sapiens)) of the same compound?
A: 57.8 µM
